Test [1] concerns HL-60. The test can be described thus: Cytotoxicity against human HL60 cells assessed as cell viability after 72 hrs by MTT assay. The test is classed as functional, cell-based. Particulars: HL-60, 72 h. A digest of the protocol: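 HL-60 myeloid leukemia cells in RPMI 1640 with 10% heat-inactivated FBS, penicillin/streptomycin, 37 °C, 5% CO2. Exponentially growing cells (1 × 10⁴/well) exposed to 0.3–100 µM glycoside (100 mM DMSO stocks) for 72 h. MTT read at 570 nm. Survival taken as percent of control absorbance. IC50 from concentration–response curves fitted per experiment (DeLean equation). Triplicate determinations.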

Test [2] has as its system HL-60. Description: Induction of apoptosis in human HL60 cells assessed as morphological changes at 10 uM after 24 hrs by phase contrast microscopy. Type of test: functional, cell-based. In short, it runs like this:
(§1)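 HL-60 cells cultured in RPMI 1640/10% FBS at 37 °C, 5% CO2. Treated with 10 µM glycoside for 24 h. Representative fields examined by inverted phase contrast microscopy for morphology and growth.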

In test [3] the test system is HL-60. Description: Growth inhibition in human HL60 cells at 10 uM after 24 hrs by phase contrast microscopy. The test is classed as functional, cell-based. A digest of the protocol: as §1
In test [4] the test system is HL-60. Description: Induction of apoptosis in human HL60 cells assessed as condensed chromatin at 10 uM after 24 hrs by Hoechst 33258 staining method. Type of test: functional, cell-based. In short, it runs like this:
(§2)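 Nuclear chromatin condensation and fragmentation in HL-60 cells scored by fluorescent microscopy after Hoechst 33258 staining. Treated cells compared with control cells.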

Test [5] has as its system HL-60. The test can be described thus: Induction of apoptosis in human HL60 cells assessed as fragmented chromatin at 10 uM after 24 hrs by Hoechst 33258 staining method. Type of test: functional, cell-based. In short, it runs like this: as §2
Test [6] deals with HL-60. Description: Induction of apoptosis in human HL60 cells assessed as increase in hypodiploid cells at sub-G1 fraction at 10 uM after 24 hrs by propidium iodide based flow cytometry relative to control. The test is classed as functional. A digest of the protocol: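 HL-60 cells incubated with 10 µM glycoside for 24 h, labelled with propidium iodide and analysed by flow cytometry. Hypodiploid (sub-G1) fraction compared with control cells.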

Test [7] deals with HL-60. The test can be described thus: Induction of apoptosis in human HL60 cells assessed as caspase 3/7 activation measuring cleavage of tetrapeptide DEVD-pNA at 1 to 10 uM after 24 hrs. The test is classed as functional, cell-based. In short, it runs like this:
(§3)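 HL-60 cells treated with increasing glycoside concentrations and harvested at 24 h. Lysates assayed colorimetrically with DEVD-pNA (caspase-3/7), IETD-pNA (caspase-8) and LEHD-pNA (caspase-9). Activity expressed as fold increase over control, mean ± SE. Two independent experiments, each in duplicate.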

Test [8] concerns HL-60. The test can be described thus: Induction of apoptosis in human HL60 cells assessed as caspase 8 activation measuring cleavage of tetrapeptide IETD-pNA at 1 to 10 uM after 24 hrs. Type of test: functional, cell-based. A digest of the protocol:
as §3

Test [9] relates to HL-60. The test can be described thus: Induction of apoptosis in human HL60 cells assessed as caspase 9 activation measuring cleavage of tetrapeptide LEHD-pNA at 1 to 10 uM after 24 hrs. Type of test: functional, cell-based. A digest of the protocol:
as §3

Active and inactive are the calls of the source. No cut-off for these calls is given here.

Here are results for 13 molecules from ChEMBL document CHEMBL2010760, “New insights into the structure-cytotoxicity relationship of spirostan saponins and related glycosides” (Bioorg Med Chem, 2012).

The IC50 is the concentration that inhibits the measured activity by half.

As to `C[C@@H]1CC[C@@]2(OC1)O[C@H]1C[C@H]3[C@@H]4CC(=O)[C@@]5(O)C[C@@H](O[C@@H]6O[C@H](CO)[C@@H](O)[C@H](O)[C@H]6O[C@@H]6O[C@@H](C)[C@H](O)[C@@H](O)[C@H]6O)CC[C@]5(C)[C@H]4CC[C@]3(C)[C@H]1[C@@H]2C`, the IC50 in the test with HL-60 [1] amounted to 86.7 µM.

Consider `C[C@@H]1CC[C@@]2(OC1)O[C@H]1C[C@H]3[C@@H]4CC(=O)[C@@]5(O)C[C@@H](O[C@@H]6O[C@H](CO)[C@@H](O[C@@H]7O[C@@H](C)[C@H](O)[C@@H](O)[C@H]7O)[C@H](O)[C@H]6O[C@@H]6O[C@@H](C)[C@H](O)[C@@H](O)[C@H]6O)CC[C@]5(C)[C@H]4CC[C@]3(C)[C@H]1[C@@H]2C`, for which, in the test with HL-60 [1], the IC50 is above 100 µM.

`C[C@@H]1CC[C@@]2(OC1)O[C@H]1C[C@H]3[C@@H]4CC(=O)[C@@]5(O)C[C@@H](O[C@@H]6O[C@H](CO[C@@H]7O[C@@H](C)[C@H](O)[C@@H](O)[C@H]7O)[C@@H](O[C@@H]7O[C@@H](C)[C@H](O)[C@@H](O)[C@H]7O)[C@H](O)[C@H]6O)CC[C@]5(C)[C@H]4CC[C@]3(C)[C@H]1[C@@H]2C`: the IC50 in the test with HL-60 [1] was above 100 µM.

As for `C[C@@H]1CC[C@@]2(OC1)O[C@H]1C[C@H]3[C@@H]4CC[C@H]5C[C@@H](O[C@@H]6O[C@H](CO)[C@@H](O)[C@H](O)[C@H]6O[C@@H]6O[C@@H](C)[C@H](O)[C@@H](O)[C@H]6O)CC[C@]5(C)[C@H]4CC(=O)[C@]3(C)[C@H]1[C@@H]2C`, in the test with HL-60 [1], the IC50 is above 100 µM.

`C[C@@H]1CC[C@@]2(OC1)O[C@H]1C[C@H]3[C@@H]4CC(=O)[C@@]5(O)C[C@@H](O[C@@H]6O[C@H](COC(=O)C(C)(C)C)[C@@H](O)[C@H](OC(=O)C(C)(C)C)[C@H]6O)CC[C@]5(C)[C@H]4CC[C@]3(C)[C@H]1[C@@H]2C`: the IC50 in the test on HL-60 [1] stood at 2.1 µM. Further, the result in the test with HL-60 [2], in the test with HL-60 [4], in the test on HL-60 [5], in the test with HL-60 [7], in the test with HL-60 [8] and with HL-60 [9] was Active. Moreover, in the test on HL-60 [3], the “growth inhibition (GI)” value was “Active”. Moreover, in the test on HL-60 [6], the “fold change (FC)” value worked out at 7.

Turning to `C[C@@H]1CC[C@@]2(OC1)O[C@H]1C[C@H]3[C@@H]4CC=C5C[C@@H](O[C@@H]6O[C@H](CO)[C@@H](O[C@@H]7O[C@@H](C)[C@H](O)[C@@H](O)[C@H]7O)[C@H](O)[C@H]6O[C@@H]6O[C@@H](C)[C@H](O)[C@@H](O)[C@H]6O)CC[C@]5(C)[C@H]4CC[C@]3(C)[C@H]1[C@@H]2C` [DIOSCIN], the IC50 in the test on HL-60 [1] came to 3.8 µM.

For the molecule `C[C@@H]1CC[C@@]2(OC1)O[C@H]1C[C@H]3[C@@H]4CC[C@H]5C[C@@H](O[C@@H]6O[C@@H]7CO[C@@H](c8ccccc8)O[C@H]7[C@H](OC(=O)C(C)(C)C)[C@H]6O)CC[C@]5(C)[C@H]4CC(=O)[C@]3(C)[C@H]1[C@@H]2C`, the IC50 in the test with HL-60 [1] came out at 45 µM.

Take `C[C@@H]1CC[C@@]2(OC1)O[C@H]1C[C@H]3[C@@H]4CC[C@H]5C[C@@H](O[C@@H]6O[C@H](CO[C@@H]7O[C@@H](C)[C@H](O)[C@@H](O)[C@H]7O)[C@@H](O[C@@H]7O[C@@H](C)[C@H](O)[C@@H](O)[C@H]7O)[C@H](O)[C@H]6O)CC[C@]5(C)[C@H]4CC(=O)[C@]3(C)[C@H]1[C@@H]2C`: the IC50 with HL-60 [1] is above 100 µM.

Turning to `C[C@@H]1CC[C@@]2(OC1)O[C@H]1C[C@H]3[C@@H]4CC[C@H]5C[C@@H](O[C@@H]6O[C@H](CO)[C@@H](O)[C@H](O)[C@H]6O)CC[C@]5(C)[C@H]4CC(=O)[C@]3(C)[C@H]1[C@@H]2C`, the IC50 in the test on HL-60 [1] was above 100 µM.

Turning to `C[C@@H]1CC[C@@]2(OC1)O[C@H]1C[C@H]3[C@@H]4CC[C@H]5C[C@@H](O[C@@H]6O[C@H](COC(=O)C(C)(C)C)[C@@H](O)[C@H](OC(=O)C(C)(C)C)[C@H]6O)CC[C@]5(C)[C@H]4CC(=O)[C@]3(C)[C@H]1[C@@H]2C`, the IC50 with HL-60 [1] came out at 12 µM.

Regarding `C[C@@H]1CC[C@@]2(OC1)O[C@H]1C[C@H]3[C@@H]4CC(=O)[C@@]5(O)C[C@@H](O[C@@H]6O[C@@H]7CO[C@@H](c8ccccc8)O[C@H]7[C@H](OC(=O)C(C)(C)C)[C@H]6O)CC[C@]5(C)[C@H]4CC[C@]3(C)[C@H]1[C@@H]2C`, the IC50 in the test with HL-60 [1] stood at 3.3 µM.

As for `C[C@@H]1CC[C@@]2(OC1)O[C@H]1C[C@H]3[C@@H]4CC(=O)[C@@]5(O)C[C@@H](O[C@@H]6O[C@H](CO)[C@@H](O)[C@H](O)[C@H]6O)CC[C@]5(C)[C@H]4CC[C@]3(C)[C@H]1[C@@H]2C`, the IC50 in the test on HL-60 [1] is above 100 µM.

As for `C[C@@H]1CC[C@@]2(OC1)O[C@H]1C[C@H]3[C@@H]4CC[C@H]5C[C@@H](O[C@@H]6O[C@H](CO)[C@@H](O[C@@H]7O[C@@H](C)[C@H](O)[C@@H](O)[C@H]7O)[C@H](O)[C@H]6O[C@@H]6O[C@@H](C)[C@H](O)[C@@H](O)[C@H]6O)CC[C@]5(C)[C@H]4CC(=O)[C@]3(C)[C@H]1[C@@H]2C`, in the test with HL-60 [1], the IC50 is 4.3 µM.
